Screening data from PubChem.
FXIIa inh 1536 = human FXIIa protease inhibitors, primary screen, biochemical, 1536-well. inhibition, % at 5 µM. actives 0.3% (n = 220,000). purified FXIIa, Boc-QGR-AMC fluorogenic substrate, 2 h. AID 800, 2007; in the data active means inhibition above about 40%;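 further: 0% = enzyme with no compound and 100% = blank without enzyme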
FXIa inh 1536 = human FXIa protease inhibitors, primary screen, biochemical, 1536-well; Coagulation factor XI (Homo sapiens), P03951; purified FXIa, Boc-Glu-Ala-Arg-AMC fluorogenic substrate; inhibition, % at 5 µM; actives 0.14% (n = 220,000); AID 798, 2007;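 active means inhibition of at least 40%; inactive means inhibition below 40%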;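 further: fluorescence of freed AMC excited at 355 nm; 0% = enzyme without compound and 100% = no enzyme blank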
KLK5 inh = human KLK5 protease inhibitors, primary screen, biochemical, 1536-well; recombinant hK5, fluorogenic AMC substrate cleavage; Kallikrein-5 (Homo sapiens), Q9Y337; inhibition, % at 5 µM; actives 0.59% (n = 210,000);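 active means inhibition of 40% or more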;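 further: 0% = enzyme controls without compound and 100% = no-enzyme blanks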
Target sequence (Q9Y337 67-293 limits assumed): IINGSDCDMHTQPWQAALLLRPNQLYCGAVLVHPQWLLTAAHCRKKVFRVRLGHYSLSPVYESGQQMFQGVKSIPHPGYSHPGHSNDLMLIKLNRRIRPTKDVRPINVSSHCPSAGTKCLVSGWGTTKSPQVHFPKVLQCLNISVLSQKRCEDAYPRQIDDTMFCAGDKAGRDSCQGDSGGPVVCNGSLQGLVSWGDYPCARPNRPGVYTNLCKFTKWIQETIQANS
Rce1 inh = yeast Rce1p protease inhibitors, primary screen, biochemical, fluorescence, cell-free homogeneous; CAAX prenyl protease 2 (Saccharomyces cerevisiae (strain ATCC 204508 / S288c)), Q03530; yeast membranes, quenched prenylated peptide cleavage fluorescence; calls only; actives 0.27% (n = 290,000);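 active means fall in fluorescence gain of 50% or more versus controls, with final raw signal at or below 3038400; inconclusive means same 50% fall but final raw signal above 3038400; inactive means fall in fluorescence gain under 50%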;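 further: plate controls were neutral control wells for no effect and wells lacking membranes for full effect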
Target sequence (Q03530 whole entry, looked up): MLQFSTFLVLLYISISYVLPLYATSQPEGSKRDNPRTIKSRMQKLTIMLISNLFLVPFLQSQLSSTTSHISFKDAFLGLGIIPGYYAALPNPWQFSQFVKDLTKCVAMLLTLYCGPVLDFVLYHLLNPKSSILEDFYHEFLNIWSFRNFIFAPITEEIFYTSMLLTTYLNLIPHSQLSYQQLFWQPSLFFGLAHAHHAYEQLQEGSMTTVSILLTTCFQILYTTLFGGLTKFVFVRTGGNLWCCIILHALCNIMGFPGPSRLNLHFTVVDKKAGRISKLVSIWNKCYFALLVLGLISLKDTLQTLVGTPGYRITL
Thrombin inh = human alpha-thrombin inhibitors, primary screen, counter-screen for coagulation protease inhibitor project, biochemical, 1536-well, fluorogenic AMC substrate | Prothrombin (Homo sapiens), P00734 | Boc-VPR-AMC fluorogenic substrate cleavage | inhibition, % at 5 µM | actives 0.26% (n = 220,000);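 active means inhibition at or above 40%; inactive means inhibition below 40%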;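 further: 0% = enzyme with no compound and 100% = wells without enzyme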
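Material: human alpha-thrombin protein; Also added: Boc-VPR-AMC substrate, 15 µM final; Timing: enzyme reaction carried out at room temperature; Signal: fluorescence, ex 355 nm, em 460 nm; Measure: % inhibition of thrombin; Controls: enzyme without compound as high, wells lacking enzyme as low.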
CTSL1 counter = Fasciola hepatica cathepsin L1 inhibitors, primary screen, counter-screen for PFM18AAP inhibitor project, biochemical, QFRET, fluorogenic peptide substrate | inhibition, % at 5.96 µM | recombinant F. hepatica cathepsin L1, Z-Leu-Arg-MCA fluorescence | actives 0.49% (n = 300,000);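 active means inhibition above the mean of all tested compounds plus 3 SD, set per screening campaign, cut at about 17% in these data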;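 further: 0% = plate median of test compound wells and 100% = 1 µM Z-Phe-Ala-diazomethylketone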
The depositor's hits bear a star; i = inactive; ? = inconclusive; . = no result given; + = active, no number. The list is not random: actives were taken first. Their share in the collection is about 1.4%.

SMILES | FXIIa inh 1536 | FXIa inh 1536 | KLK5 inh | Rce1 inh | Thrombin inh | CTSL1 counter
Cc1ccc(S(=O)(=O)N2CCN(C(C(=O)Nc3ccc(F)cc3)c3ccccc3)CC2)cc1 (stereo unspecified) | 11 | 18 | 46* | i | 33 | -2
COc1cccc(-c2nn(-c3ccccc3)cc2CN(C)C(C)c2ccon2)c1 (stereo unspecified) | 33 | 27 | 46* | i | 26 | 1
Cc1ccccc1/C(N)=N/OC(=O)c1cccs1 | 16 | 9 | -1 | i | 4 | 3
COc1ccc(NC(=O)C2CCCN(S(=O)(=O)c3cccc4cccnc34)C2)c(OC)c1 (stereo unspecified) | 33 | 13 | 113* | i | 21 | 2
COCC(=O)N1CCC(Oc2ccc(C(=O)NC(C)c3csc(C)n3)cc2)CC1 (stereo unspecified) | . | . | . | i | . | -3
CC(c1nccs1)N(C)C(=O)CCc1nnc(Cc2c[nH]c3ccccc23)o1 (stereo unspecified) | 12 | 2 | 8 | i | -3 | -1
COc1ccc(Br)cc1C(=O)Nc1ccc(NC(=O)c2ccco2)cc1 | 7 | -6 | 1 | i | -5 | 3
CCCOC(=O)c1ccc(Oc2cn[nH]c2-c2ccc(OCC(=O)NN)cc2O)cc1 | 30 | 43* | 41* | i | 13 | 5
C=CCc1cccc(/C=N/NC(=O)CCCNc2ccc(C)cc2)c1O | 5 | 8 | 47* | i | 20 | 1
COc1ccc(C(=O)Nc2ccccc2C(=O)NCc2ccco2)cc1OC | 7 | 4 | 42* | i | 22 | 2
Fc1ccc(Cn2c(-c3cscn3)nc3ccccc32)c(Cl)c1 | 7 | -7 | 1 | i | -7 | -3
COc1cccc(Cl)c1NC(=O)N1CCc2c([nH]c3ccccc23)C1C(F)(F)F (stereo unspecified) | 4 | 1 | -3 | . | -5 | 2
O=S(=O)(Nc1cccc(-c2nnco2)c1)c1ccc(Cl)cc1 | 7 | 0 | -2 | . | -2 | -1
Cc1ccc(S(=O)(=O)N2CCN(C(C)C(=O)Nc3ccccc3-c3ccccc3)CC2)cc1 (stereo unspecified) | 9 | 5 | -17 | i | -13 | 3
CCCCNC(=O)C1COc2ccccc2O1 (stereo unspecified) | 10 | -1 | -3 | i | 2 | -1
CCOCCn1c(-c2ccc(OC)cc2)nc2ccccc21 | 54* | 18 | 42* | i | 19 | -2
O=C(O)c1cccc(N2CCCC2=O)c1 | 17 | 17 | 10 | i | -2 | -3
CCOC(=O)c1ccc(S(=O)(=O)N2CCN(C(=O)c3nn(C)c(=O)c4ccccc34)CC2)cc1 | 4 | -4 | -10 | i | 1 | 8
Cc1cc(Nc2ccccc2)n(CCO)n1 | 14 | 7 | -3 | i | 10 | 0
O=C(O)COc1c(-c2ccccc2)oc2ccccc2c1=O | 18 | 9 | -15 | i | -14 | -2
Nc1nc2nccc(-c3ccco3)n2n1 | 3 | -4 | -34 | . | -14 | 8
O=C1CN(Cc2ccccc2)C(=NCc2ccco2)S1 | 44* | 6 | 33 | i | 13 | 3
COc1cccc(C(=O)NCC(=O)OCC(=O)C(C)(C)C)c1 | 8 | 15 | -3 | i | -1 | -8
Cn1c(SCC(=O)c2ccc3c(c2)OCCO3)nnc1C1CC1 | 27 | 25 | -12 | i | 11 | -2
COc1ccc(N=C2S/C(=C\c3cc(C)n(C)c3C)C(=O)N2C)cc1 | 0 | 8 | 41* | i | 12 | 2
SMILES | FXIIa inh 1536 | FXIa inh 1536 | KLK5 inh | Rce1 inh | Thrombin inh | CTSL1 counter
Cc1ccc(NC(=O)ON=C2CCCC2)cc1 | 20 | 9 | 44* | i | 32 | 0
CCOC(=O)CC1Sc2ccccc2NC1=S (stereo unspecified) | 0 | 4 | 80* | i | -7 | 0
O=C(NCc1ccccn1)C(=O)C1C(=O)Nc2ccccc21 (stereo unspecified) | 2 | -3 | -3 | i | -7 | -7
CCCCOc1ccc(-c2nnn(C(C)(C)C(=O)OC)n2)cc1 | -3 | -11 | 140* | i | 2 | 3
COC(=O)C1=C(C)N(C)C(=S)N(C)C1c1ccc(OC)cc1 (stereo unspecified) | 0 | -4 | -4 | i | -8 | 17*
O=C1c2ccccc2C(=O)N1CCN1CCCCC1 | 25 | 1 | 51* | i | 31 | 1
COc1ccc(CCn2c(C)c(C(C)=O)c(C(C)=O)c2C)cc1OC | -6 | -4 | -7 | i | -8 | -1
NS(=O)(=O)c1ccc(NC(=S)NC(=O)c2ccco2)cc1 | 3 | -10 | -10 | i | -1 | 1
CCCNC(=O)C1CC(c2ccc(C(F)(F)F)cc2)=NO1 (stereo unspecified) | 20 | 102* | 22 | i | 21 | 0
CS(=O)(=O)N1CCN(C(=O)c2c(F)cccc2F)CC1 | 17 | 6 | 7 | i | 0 | 8
COc1ccccc1NC(=S)N(Cc1ccco1)Cc1cc2cc(C)ccc2[nH]c1=O | 16 | 14 | 38 | i | 48* | 12
CCOC(=O)C(C)n1cnc2sc3c(c2c1=O)CCC3 (stereo unspecified) | 13 | 6 | 40* | i | 19 | 1
O=C(NCc1ccccc1)/C(=C/c1ccco1)NC(=O)c1ccco1 | -7 | -1 | -8 | i | -7 | 28*
COc1ccc(/C=N/n2c(C)nc3sc(C)c(C)c3c2=O)cc1 | 5 | 10 | 4 | i | 2 | 2
Cc1occc1C(=O)NNC(=S)NCc1ccccc1 | 4 | 4 | -4 | i | 2 | 17*
Cc1cc(N(CN2CCCC2=O)C(=O)c2ccc(OC(C)C)cc2)no1 | 7 | 4 | 6 | i | 3 | 19*
Cc1cc(N)c2cc(NC(=O)/C=C/c3ccccc3Cl)ccc2n1 | 4 | -1 | -11 | + | -7 | 0
Cc1cccc(N2C(=O)CSC23CCCCC3)c1 | 10 | -2 | -1 | i | -4 | 0
CC(=O)Oc1ccc(/C=C2\N=C(C3CCCCC3)OC2=O)cc1 | 13 | 3 | 4 | i | -1 | 23*
O=C(O)c1ccc(NC2=C(Cl)C(=O)c3ccccc3C2=O)cc1 | 43* | 14 | 81* | i | 23 | 12
COc1ccc(S(=O)(=O)N2CCc3cc(OC)c(OC)cc3C2)cc1 | 11 | 2 | 2 | i | 1 | -2
CC(=O)n1c2ccccc2c2ccccc21 | 13 | 0 | -44 | i | -3 | -3
